Screens: PubChem, The Scripps Research Institute Molecular Screening Center
This is a sample that favours compounds with a hit; in the whole collection about 2.7% have one here.
pPAFAH inh – pPAFAH enzyme inhibitors, primary screen, biochemical, fluorescence polarization, human; 330,000 tested, 1.5% active; inhibition, % at 3.39 µM; Platelet-activating factor acetylhydrolase (Homo sapiens), Q13093; recombinant pPAFAH, FP-rhodamine probe fluorescence polarization;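 active means inhibition above the mean inhibition across the screen plus 3 SD, cut at about 25% in these data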;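 further: inhibitors block binding of the rhodamine activity-based probe so polarization drops; 0% = enzyme with DMSO and 100% = wells lacking pPAFAH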
Target sequence (Q13093 whole entry, looked up): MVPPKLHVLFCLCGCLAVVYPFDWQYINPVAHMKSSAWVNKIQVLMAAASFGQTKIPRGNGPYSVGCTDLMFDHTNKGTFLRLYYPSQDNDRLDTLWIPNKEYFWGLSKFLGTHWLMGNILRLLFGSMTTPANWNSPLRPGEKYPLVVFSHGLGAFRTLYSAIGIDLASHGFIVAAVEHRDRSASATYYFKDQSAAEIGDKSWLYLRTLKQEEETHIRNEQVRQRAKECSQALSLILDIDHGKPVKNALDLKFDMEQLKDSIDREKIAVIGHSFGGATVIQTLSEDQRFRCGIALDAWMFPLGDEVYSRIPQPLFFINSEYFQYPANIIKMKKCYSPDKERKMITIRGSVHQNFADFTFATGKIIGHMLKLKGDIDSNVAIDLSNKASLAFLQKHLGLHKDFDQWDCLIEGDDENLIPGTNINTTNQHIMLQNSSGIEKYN
ARFGAP1 inhibitor – inhibitors of rat ARFGAP1 GAP activity, primary screen, biochemical, fluorescence polarization, GDP tracer. Arfgap1-stimulated ARF1 GTP hydrolysis, GDP FP detection. 360,000 tested, 0.26% active. AID 651572, 2012. ADP-ribosylation factor GTPase-activating protein 1 (Rattus norvegicus), Q62848. inhibition, % at 16.5 µM;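 active means inhibition above a per-plate limit, mean inhibition of low control wells plus 3 SD, cut at about 25% in these data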;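 further: 0% = DMSO wells with enzyme and 100% = wells lacking Arfgap1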
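System: truncated rat Arfgap1 GAP domain / Benchmarks: high control wells lacking Arfgap1, low control full reaction with DMSO / Times: compound-enzyme preincubation 20 min, reaction 120 min, detection 60 min, 25 °C / Repeats: one replicate per compound / Also added: human ARF1(Δ1-17)-GTP substrate / Measured by: Tracer-displacement fluorescence polarization with EDTA stop, 620/688 nm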
PAFAH2 FP inh – PAFAH2 enzyme inhibitors, primary screen, biochemical, fluorescence polarization, human; AID 492956, 2010; 340,000 tested, 0.99% active; Platelet-activating factor acetylhydrolase 2, cytoplasmic (Homo sapiens), Q99487; inhibition, % at 3.39 µM; recombinant PAFAH2, FP-rhodamine activity probe;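 active means inhibition above the mean over all tested compounds plus 3 SD, cut at about 30% in these data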;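 further: inhibitors block probe labeling of enzyme so polarization drops; 0% = enzyme with DMSO and 100% = wells lacking PAFAH2 protein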
PAFAH1B2 FP inh – PAFAH1B2 enzyme inhibitors, primary screen, biochemical, fluorescence polarization, human. Platelet-activating factor acetylhydrolase IB subunit alpha2 (Homo sapiens), P68402. recombinant PAFAH1B2, FP-rhodamine activity probe. inhibition, % at 3.39 µM. 340,000 tested, 1.2% active;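 active means inhibition above the mean of all tested compounds plus 3 SD, cut at about 24% in these data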;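 further: 0% = enzyme with DMSO and 100% = wells lacking PAFAH1B2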
ASAP1 inh – inhibitors of human ASAP1 ArfGAP activity, primary screen, biochemical, fluorescence polarization; Arf-GAP with SH3 domain, ANK repeat and PH domain-containing protein 1 (Homo sapiens), …; ASAP1-stimulated ARF1 GTP hydrolysis, GDP FP detection; inhibition, % at 16.5 µM; 360,000 tested, 0.19% active; in the data active means inhibition above about 25%;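 further: 0% = vehicle with enzyme and substrate and 100% = no enzyme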
PAFAH1B3 inh – PAFAH1B3 enzyme inhibitors, primary screen, biochemical, fluorescence polarization, human; Platelet-activating factor acetylhydrolase IB subunit alpha1 (Homo sapiens), Q15102; recombinant PAFAH1B3, FP-rhodamine probe; 340,000 tested, 0.28% active; inhibition, % at 3.39 µM;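 active means inhibition above the screen-wide average of all tested compounds plus 3 SD, cut at about 25% in these data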;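 further: 0% = enzyme with DMSO only and 100% = wells lacking PAFAH1B3 protein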
ARFGAP1 inh conf – ARFGAP1 inhibitor hit confirmation, biochemical, fluorescence polarization, triplicate. shares compounds with ARFGAP1 inhibitor. ARFGAP1-stimulated ARF1 GTP hydrolysis, GDP tracer FP. inhibition, % at 16.5 µM. 890 tested, 30% active;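 active means average inhibition over triplicates above the hit cutoff set in the earlier primary screen, cut at about 25% in these data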;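 further: 0% = Arfgap1 plus ARF1-GTP with DMSO and 100% = wells lacking Arfgap1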
Numbers without * were called inactive; . = no result given; + = active, no number.

SMILES	pPAFAH inh	ARFGAP1 inhibitor	PAFAH2 FP inh	PAFAH1B2 FP inh	ASAP1 inh	PAFAH1B3 inh	ARFGAP1 inh conf
COc1cc(SC)ccc1C(=O)OCC(=O)NC1CC1	3	2	4	5	17	9	.
CCOC(=O)c1c(NC(=O)C[n+]2ccc(N(C)C)cc2)sc(C)c1C	-2	25*	10	1	14	2	7
CCn1c2ccccc2c2cc(NC(=O)CSc3nnc(-c4cccc(OC)c4)n3N)ccc21	17	31*	0	5	1	3	26*
CCSc1n[nH]c(=O)n1C	.	6	.	.	7	.	.
COc1ccc(CNS(=O)(=O)c2cc(Cl)ccc2N2CC[C@@H](O)C2)cc1	.	4	.	.	10	.	.
COc1ccc(-n2nc(C)c3onc(C)c3c2=O)cc1	2	-6	.	.	-5	.	.
Cc1cc(C)c(S(=O)(=O)c2ccc(F)cc2C)c(Cl)n1	3	30*	5	-1	9	3	1
CNC(C)C#Cc1ccc2sc3cccc(OC)c3c(=O)c2c1 (stereo not drawn)	-3	28*	8	2	22	9	6
COC(=O)c1sc(S(=O)(=O)N2CCCCC2C)c(C(=O)OC)c1C (stereo not drawn)	6	-2	-2	1	-7	2	.
CCNC(=O)OC[C@H]1O[C@H](C#Cc2ccc(C(C)(C)C)cc2)C=C[C@H]1OC(C)=O	.	7	.	.	-8	.	.
COc1ccc(N/N=C/c2c(C(=O)O)ccc3ccccc23)cc1	19	26*	12	7	11	14	31*
Cc1ccc(C(=O)N2O[C@]34C=C[C@]25C[C@@H](O)CC[C@]5(C)C3CC[C@]2(C)[C@@H]([C@H](C)/C=C/[C@H](C)C(C)C)CC[C@H]24)cc1 (stereo partly drawn)	.	-1	.	.	0	.	.
CC1CCCN(C(=O)Cn2nnc(-c3cccnc3)n2)C1 (stereo not drawn)	3	26*	-5	3	-6	4	8
COc1ccc2nc(NC(=O)Cn3cnc4ccccc4c3=O)sc2c1	0	27*	-4	-2	7	6	8
CC(OC(=O)C1CCN(c2ccc(C(F)(F)F)cn2)CC1)C(=O)Nc1cccc([N+](=O)[O-])c1 (stereo not drawn)	2	27*	1	3	-4	3	9
CC(=O)Nc1ccc(Nc2ccc3c4c(cc(=O)n3C)-c3ccccc3C(=O)c24)cc1	9	14	8	3	15	3	.
COc1cccc(Nc2nc(-c3sc(NC(=O)c4ccccc4)nc3C)cs2)c1	9	26*	-12	0	12	11	15
Cc1cccc(NC(=O)C2(c3cccs3)CCOCC2)c1	1	35*	10	3	-12	1	4
Cc1nc2ccccc2nc1N1CCOCC1	0	-12	-5	3	-5	-7	.
COc1ccc(S(=O)(=O)NCc2cccnc2)cc1NC(=O)c1ccc(Cl)cc1	8	25*	2	5	3	14	1
Cc1cc(C)c2c(-n3cccc3)c(C(=O)NNS(=O)(=O)c3ccccc3)sc2n1	4	5	1	5	-4	-5	.
CNC(=O)COC(=O)c1ccc(NC(=O)CC#N)cc1	-3	-7	4	3	4	10	.
Cc1ccc2cc(CCNC(=O)C(C)(C)C)c(=O)[nH]c2c1	4	28*	5	0	5	10	-5
Fc1ccc(-c2nnc(Cc3ccc(Cl)cc3)o2)cc1	11	40*	-5	5	1	8	-2
